The subject of series [1] is 293T cells expressing a TCF-responsive luciferase reporter (293T-TCF-Luc). Nature of the series: Wnt luciferase reporter assay. The format is cell-based. To be noted: Homo sapiens, HEK-293T, 16 h, read-out: IC50 (293T-TCF-Luc). Summed up:
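293T cells stably transduced with a lentiviral TCF/LEF–luciferase reporter and selected in puromycin ([…], 4 days). Seeded at 100 000 cells/well and dosed with test compound on attachment. Wnt signalling stimulated with 20 mM LiCl 4 h later. Lysates taken at 16 h; Bright-Glo luminescence normalised to total protein.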
(A reporter such as luciferase makes a cellular process visible.)

The next series addresses KDM3B (Homo sapiens, UniProt Q7LBC6). Briefly: Western blot KDM3B degradation in SW480 cells. The format is cell-based. Summed up: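 SW480 cells exposed to test compound for 16 h, then total lysates protein-normalised and run on SDS-PAGE. Semi-dry transfer to PVDF, 1 h block in 5% milk. Primary antibody overnight at 4 °C in 1% milk, secondary 1 h at RT, TBST washes, α-tubulin as loading control. Rescue arms co-treated with MLN4924 (1 μM) or pomalidomide (100 μM). Test compound at 0.1 μM for the KDM3A blot and 1 μM for the KDM3B blot.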

Series [2] relates to KDM4 family proteins (KDM4A, KDM4B and KDM4C). Nature of the series: Western blot KDM4 family proteins in SW480 cells. In kind it is cell-based, human. The method in brief:
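Lysates from compound-treated SW480 cells normalised for total protein and resolved by SDS-PAGE. Semi-dry transfer to PVDF, 1 h block in 5% milk. Overnight incubation at 4 °C with anti-KDM4A, -KDM4B or -KDM4C antibody in 1% milk, secondary 1 h at RT, TBST washes, α-tubulin as loading control.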
(In western blotting, separated proteins are transferred to a membrane and probed.)

In another series the target is T1, KDM3A (Homo sapiens, UniProt Q9Y4C1).
T1 sequence (Q9Y4C1 1-1321): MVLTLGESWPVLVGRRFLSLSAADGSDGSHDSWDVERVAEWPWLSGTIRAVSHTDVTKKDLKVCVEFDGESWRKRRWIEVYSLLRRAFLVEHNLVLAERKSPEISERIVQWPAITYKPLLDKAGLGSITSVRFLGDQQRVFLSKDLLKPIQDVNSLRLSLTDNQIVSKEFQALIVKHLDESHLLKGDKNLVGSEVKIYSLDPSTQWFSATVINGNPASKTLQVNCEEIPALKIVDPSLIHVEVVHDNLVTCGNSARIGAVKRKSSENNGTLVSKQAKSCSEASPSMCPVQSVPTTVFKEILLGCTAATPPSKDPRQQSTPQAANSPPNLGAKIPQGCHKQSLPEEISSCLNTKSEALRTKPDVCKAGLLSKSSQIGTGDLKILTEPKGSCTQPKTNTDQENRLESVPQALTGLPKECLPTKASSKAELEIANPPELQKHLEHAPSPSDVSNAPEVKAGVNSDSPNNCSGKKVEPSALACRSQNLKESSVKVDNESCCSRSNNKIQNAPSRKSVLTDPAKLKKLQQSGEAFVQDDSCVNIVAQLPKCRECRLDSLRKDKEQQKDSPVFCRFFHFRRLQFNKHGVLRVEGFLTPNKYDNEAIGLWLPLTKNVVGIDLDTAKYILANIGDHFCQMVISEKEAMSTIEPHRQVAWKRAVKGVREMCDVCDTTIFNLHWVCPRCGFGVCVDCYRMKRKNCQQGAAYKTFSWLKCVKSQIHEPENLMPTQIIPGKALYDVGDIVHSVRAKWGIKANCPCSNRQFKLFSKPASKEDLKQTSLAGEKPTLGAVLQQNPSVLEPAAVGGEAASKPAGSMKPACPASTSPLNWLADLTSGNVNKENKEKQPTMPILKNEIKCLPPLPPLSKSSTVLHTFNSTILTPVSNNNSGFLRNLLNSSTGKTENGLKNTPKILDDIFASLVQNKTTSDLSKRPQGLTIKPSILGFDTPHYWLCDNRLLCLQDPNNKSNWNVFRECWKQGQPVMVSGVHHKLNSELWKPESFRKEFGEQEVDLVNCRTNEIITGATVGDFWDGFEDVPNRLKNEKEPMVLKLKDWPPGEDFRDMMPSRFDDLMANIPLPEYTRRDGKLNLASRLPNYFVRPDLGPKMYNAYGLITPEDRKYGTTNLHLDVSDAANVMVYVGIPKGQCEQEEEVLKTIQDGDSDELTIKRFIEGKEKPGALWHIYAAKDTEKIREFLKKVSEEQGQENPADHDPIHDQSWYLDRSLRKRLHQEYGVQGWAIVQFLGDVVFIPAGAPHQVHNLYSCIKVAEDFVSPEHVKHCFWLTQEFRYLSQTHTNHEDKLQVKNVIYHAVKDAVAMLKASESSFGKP
Nature of the series: Western blot KDM3A degradation in HCP-1 cells. In kind it is cell-based.

A further series has as its target GSPT1 (Homo sapiens, UniProt P15170). Nature of the series: Western blot neo-substrate GSPT1 degradation in SW480 cells. Particulars: 16 hours. The format is cell-based.
In another series the test system is HCP-1 cells. Nature of the series: Clonogenic assay HCP-1. In kind it is cell-based, human. To be noted: HCP-1, 2 weeks. Summed up: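 Cells kept in DMEM with 10% FBS and 1% pen–strep, seeded at 500 cells/well and dosed with test compound once attached. Medium refreshed every 3 days for 2 weeks. Colonies stained with 0.5% crystal violet and photographed. ED50 obtained by image analysis.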

The test system of series [3] is ALDH^High-HCP-1 CSC-derived tumors. Nature of the series: In vivo tumor growth, ALDH^High-HCP-1 CSC xenograft. Details: species or system mice. Summed up: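 NSG mice in 5 groups of 5. FACS-sorted ALDHHigh HCP-1 cells (2500 in Matrigel) injected subcutaneously into both flanks. Test compound given IP at 3, 10 or 35 mg kg−1, or IOX1 at 10 mg kg−1, in PBS/Kolliphor EL vehicle; controls got vehicle; 16 days. Body weight taken every other day, tumour volume on days 9, 13–16, tumour weight at sacrifice.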

The subject of another series is CCND1. Briefly: IHC of HCP-1 xenograft tumors, CCND1. To be noted: HCP-1 xenograft tumor tissues. The format is in vivo, mice. Summed up: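 Tumours came from ALDHHigh HCP-1 xenografts in NSG mice given test compound IP (3, 10 or 35 mg kg−1) for 16 days. Paraffin sections were deparaffinised and rehydrated, then antigen-unmasked. Peroxidase blocked; sections blocked 1 h in 10% goat serum. Primary antibody overnight at 4 °C, biotinylated secondary 30 min at RT, avidin–biotin peroxidase detection, hematoxylin counterstain.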

Series [4] in a line: Hepatic metabolism S9 fraction incubation, human.
The mark [5] stands for this setting: 0.1 μM, plus glutathione, UDPGA, PAPS, 37 °C.

Chain of KDM3B (Q7LBC6 whole entry): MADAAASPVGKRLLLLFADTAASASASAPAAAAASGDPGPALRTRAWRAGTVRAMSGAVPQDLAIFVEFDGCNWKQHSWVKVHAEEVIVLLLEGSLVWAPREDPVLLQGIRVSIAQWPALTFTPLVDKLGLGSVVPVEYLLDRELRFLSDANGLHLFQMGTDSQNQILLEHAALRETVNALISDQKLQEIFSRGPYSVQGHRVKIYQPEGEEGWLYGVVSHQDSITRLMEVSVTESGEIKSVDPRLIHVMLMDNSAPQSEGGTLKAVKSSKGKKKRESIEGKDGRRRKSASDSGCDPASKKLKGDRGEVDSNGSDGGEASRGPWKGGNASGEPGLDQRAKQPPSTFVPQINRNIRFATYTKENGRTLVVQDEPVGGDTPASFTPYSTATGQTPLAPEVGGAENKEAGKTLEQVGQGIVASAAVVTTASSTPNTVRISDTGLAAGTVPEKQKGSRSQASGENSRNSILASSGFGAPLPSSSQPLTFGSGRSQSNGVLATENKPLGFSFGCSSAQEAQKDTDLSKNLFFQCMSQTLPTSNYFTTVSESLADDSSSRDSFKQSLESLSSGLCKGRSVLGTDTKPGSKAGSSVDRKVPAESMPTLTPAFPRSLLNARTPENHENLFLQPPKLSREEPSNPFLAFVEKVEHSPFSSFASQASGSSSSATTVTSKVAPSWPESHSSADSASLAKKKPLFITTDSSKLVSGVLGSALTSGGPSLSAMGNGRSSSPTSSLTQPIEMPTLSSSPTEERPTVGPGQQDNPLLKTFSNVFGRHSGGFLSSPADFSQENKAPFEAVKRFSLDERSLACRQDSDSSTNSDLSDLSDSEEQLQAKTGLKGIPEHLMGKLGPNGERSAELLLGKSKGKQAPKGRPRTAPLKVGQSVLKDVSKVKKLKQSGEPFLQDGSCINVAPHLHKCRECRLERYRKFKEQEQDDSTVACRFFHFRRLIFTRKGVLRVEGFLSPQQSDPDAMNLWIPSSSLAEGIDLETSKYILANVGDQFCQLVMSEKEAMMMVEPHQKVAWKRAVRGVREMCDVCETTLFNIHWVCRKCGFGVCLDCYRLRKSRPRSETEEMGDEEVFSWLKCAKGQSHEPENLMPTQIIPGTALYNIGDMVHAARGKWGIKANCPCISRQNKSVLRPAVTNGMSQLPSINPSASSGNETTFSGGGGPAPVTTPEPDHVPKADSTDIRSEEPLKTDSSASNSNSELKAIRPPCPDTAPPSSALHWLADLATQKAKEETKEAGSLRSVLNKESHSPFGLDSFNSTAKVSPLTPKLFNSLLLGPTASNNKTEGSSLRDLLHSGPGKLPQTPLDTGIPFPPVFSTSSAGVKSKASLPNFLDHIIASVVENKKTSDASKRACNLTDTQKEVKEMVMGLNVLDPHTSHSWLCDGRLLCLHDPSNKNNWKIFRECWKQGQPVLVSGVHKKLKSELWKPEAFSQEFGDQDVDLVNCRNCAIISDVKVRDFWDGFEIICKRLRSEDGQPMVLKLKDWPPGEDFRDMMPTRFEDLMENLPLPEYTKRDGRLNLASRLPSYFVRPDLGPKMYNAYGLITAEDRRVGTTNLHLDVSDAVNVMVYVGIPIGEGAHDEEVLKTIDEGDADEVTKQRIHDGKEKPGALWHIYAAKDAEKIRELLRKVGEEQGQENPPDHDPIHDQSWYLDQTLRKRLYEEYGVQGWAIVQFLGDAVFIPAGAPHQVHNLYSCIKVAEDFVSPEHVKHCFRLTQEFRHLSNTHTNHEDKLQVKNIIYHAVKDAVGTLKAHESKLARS
Chain of GSPT1 (Q16531 whole entry): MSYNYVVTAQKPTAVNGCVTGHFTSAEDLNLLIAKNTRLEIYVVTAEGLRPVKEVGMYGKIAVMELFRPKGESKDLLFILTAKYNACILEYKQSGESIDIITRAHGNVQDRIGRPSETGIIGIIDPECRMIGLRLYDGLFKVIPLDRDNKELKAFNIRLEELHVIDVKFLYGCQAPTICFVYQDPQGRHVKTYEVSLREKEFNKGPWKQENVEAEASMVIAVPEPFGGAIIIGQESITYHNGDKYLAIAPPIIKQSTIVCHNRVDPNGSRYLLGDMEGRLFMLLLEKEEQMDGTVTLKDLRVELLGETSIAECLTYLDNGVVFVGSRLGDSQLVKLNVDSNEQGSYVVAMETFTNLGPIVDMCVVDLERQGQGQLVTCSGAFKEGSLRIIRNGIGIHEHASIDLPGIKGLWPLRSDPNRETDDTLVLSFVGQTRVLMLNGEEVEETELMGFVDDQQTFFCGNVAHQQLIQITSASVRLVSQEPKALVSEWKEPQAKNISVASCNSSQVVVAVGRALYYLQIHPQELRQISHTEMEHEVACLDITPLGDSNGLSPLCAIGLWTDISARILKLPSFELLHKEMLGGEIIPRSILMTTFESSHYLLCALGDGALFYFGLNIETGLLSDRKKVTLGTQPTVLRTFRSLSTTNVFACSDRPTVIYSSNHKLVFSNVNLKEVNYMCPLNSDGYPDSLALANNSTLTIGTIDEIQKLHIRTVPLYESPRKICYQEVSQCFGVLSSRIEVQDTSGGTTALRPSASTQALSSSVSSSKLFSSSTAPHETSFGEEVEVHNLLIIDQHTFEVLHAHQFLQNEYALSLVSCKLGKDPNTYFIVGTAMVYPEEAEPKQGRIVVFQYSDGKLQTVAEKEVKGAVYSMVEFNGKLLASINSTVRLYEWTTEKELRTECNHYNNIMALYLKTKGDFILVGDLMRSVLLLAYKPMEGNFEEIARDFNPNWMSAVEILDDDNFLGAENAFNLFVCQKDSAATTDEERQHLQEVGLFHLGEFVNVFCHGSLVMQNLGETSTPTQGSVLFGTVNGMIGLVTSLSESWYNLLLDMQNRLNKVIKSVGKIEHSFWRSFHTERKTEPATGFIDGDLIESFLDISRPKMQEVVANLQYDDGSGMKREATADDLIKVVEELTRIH
Chain of GSPT1 (Q96SW2 whole entry, further chain): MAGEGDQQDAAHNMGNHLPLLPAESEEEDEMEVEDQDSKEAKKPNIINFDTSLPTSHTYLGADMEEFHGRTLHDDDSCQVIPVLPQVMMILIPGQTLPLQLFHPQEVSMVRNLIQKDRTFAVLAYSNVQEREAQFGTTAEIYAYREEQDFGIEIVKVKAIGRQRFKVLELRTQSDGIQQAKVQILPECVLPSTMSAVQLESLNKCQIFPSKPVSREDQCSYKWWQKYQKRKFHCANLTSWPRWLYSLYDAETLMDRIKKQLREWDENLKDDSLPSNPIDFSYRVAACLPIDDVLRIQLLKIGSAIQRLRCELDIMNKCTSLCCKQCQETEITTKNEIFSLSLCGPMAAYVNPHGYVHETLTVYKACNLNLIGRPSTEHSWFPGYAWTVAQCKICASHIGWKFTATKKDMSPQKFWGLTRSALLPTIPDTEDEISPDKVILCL
Chain of GSPT1 (P15170 whole entry): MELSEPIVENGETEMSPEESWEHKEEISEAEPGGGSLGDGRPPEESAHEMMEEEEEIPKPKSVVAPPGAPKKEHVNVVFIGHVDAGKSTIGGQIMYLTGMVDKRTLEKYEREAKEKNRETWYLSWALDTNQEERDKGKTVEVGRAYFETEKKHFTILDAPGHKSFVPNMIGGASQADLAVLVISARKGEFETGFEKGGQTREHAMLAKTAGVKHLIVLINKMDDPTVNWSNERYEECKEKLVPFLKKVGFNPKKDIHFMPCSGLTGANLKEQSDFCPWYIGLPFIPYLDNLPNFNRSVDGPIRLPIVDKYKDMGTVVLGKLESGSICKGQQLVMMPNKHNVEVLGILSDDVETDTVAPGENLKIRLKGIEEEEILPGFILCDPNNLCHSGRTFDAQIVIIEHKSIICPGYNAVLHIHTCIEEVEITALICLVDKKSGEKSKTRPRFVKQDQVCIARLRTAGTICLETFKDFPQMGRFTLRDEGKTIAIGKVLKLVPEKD

As usually defined, the IC50 is the concentration that gives 50% inhibition. In general, Dmax refers to the largest share of the target that was removed. As usually defined, the DC50 is the concentration giving 50% degradation. The half-life is how long it takes for the measured level to halve. On to `O=C1CCC(N2C(=O)c3cccc(NCCOCCOCCOCCOCCNC(=O)c4ccc(O)c5ncccc45)c3C2=O)C(=O)N1` (stereo not shown) [Compound 4, N-(14-((2-(2,6-Dioxopiperidin-3-yl)-1,3-dioxoisoindolin-4-yl)amino)-3,6,9,12-tetraoxatetradecyl)-8-hydroxyquinoline-5-carboxamide], for which the IC50 in series [1] was determined as 8.9 µM. The Dmax on KDM3B (SW480, read-out: Dmax KDM3B) turned out to be 88.5%. The “KDM3B degradation with MLN4924 co-treatment” value at KDM3B (SW480, MLN4924 1 μM, compound 4 1 μM) is on record as “could be restored by MLN4924”. In addition, the “KDM3B degradation with pomalidomide or IOX1 co-treatment” value on KDM3B (SW480, pomalidomide 100 μM, compound 4 1 μM) was “could also be suppressed by either pomalidomide or IOX1”. The “KDM3B degradation (western blot)” value at KDM3B (SW480 cells, 16 hours) is “degrades both KDM3A and KDM3B at nanomolar concentrations”. The DC50 on KDM3B (read-out: DC50 KDMB, SW480 cells, 16 hours) was found to be 0.173 µM. The “effect on KDM4 family proteins” value in series [2] is “not dramatically affected”. Moreover, at KDM3A, the KDM3A degradation result was “potently induce KDM3A and KDM3B degradation”. At GSPT1, the GSPT1 degradation entry was “did not induce”. Also, the colony formation result in the series with HCP-1 cells is recorded as “potently inhibited the colony formation”. The “tumor volume and tumor weight vs IOX1 group” value in [3] (3 mg kg^−1 IP vs IOX1 10 mg kg^−1) is reported as “no significant change”. For the same compound, in [3] (3, 10, 35 mg kg^−1 IP, 16 days, vs vehicle), the CSC-derived tumor growth result is “significantly inhibited”. Further, the “tumor volume and tumor weight vs IOX1 group” value in [3] (10 and 35 mg kg^−1 IP vs IOX1 10 mg kg^−1) is given as “significantly decreased”. Further, the “body weight of mice” value in series [3] (IP, 16 days) is “little impact on the body weight”. The “CCND1 expression (IHC)” value in the series on CCND1 is given as “downregulated”. Further, in [4] (setting [5]), the “CLint Human (liver, S9)” value was 41.6 µL/min/mg and the “t 1/2 Human (liver, S9)” value was found to be 16.7 min. In addition, the “clearance classification, human” value in [4] (CLint classification bands) is “moderate clearance”. For the same compound, the half-life at 0.1 μM in series [4] (human, s9, t 1/2 Human (liver, S9), 0.1 μM, plus glutathione, UDPGA, PAPS, 37 °C) amounted to 16 min.

For the origin of these results see publication PMC11393732 (RSC Medicinal Chemistry, 2024).
